L major viab: inhibitors of Leishmania major promastigote growth; Leishmania major promastigotes, resazurin fluorescence viability; inhibition, % at 10 µM; 9% of 200,000 active; AID 1063;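 note: promastigotes grown with compound for 44 hours at 28 °C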
ABCG2 inh: inhibitors of human ABCG2 transporter, ABCB1 counter-screen | inhibition, % at 6.6 µM | 0.1% of 190,000 active | IgMXP3 cells, JC-1 efflux, flow cytometry;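 active = inhibition above 80%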;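 note: 0% = DMSO and 100% = nicardipine control wells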
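Measure – % inhibition of efflux relative to nicardipine and DMSO · Test system – ABCG2 IgMXP3 and barcoded ABCB1 CCRF-Adr cell mix · Control set – nicardipine as high control, DMSO as low control · Compound – one concentration, 6.6 µM final · Signal – flow cytometry of retained JC-1 fluorescence · Timing – 10 min exposure at 25 °C with rotation, no wash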
Avidin bead fluor: compound fluoresces at 488/530 nm on avidin beads. compound fluorescence 488/530 nm, flow cytometry; hits give high values. fluorescence (KMESF) at 10 µM. 0.38% of 220,000 active. AID 1775; in the data active = fluorescence above about 47
GSH bead fluor: GSH bead compound fluorescence profile | GSH beads flow cytometry, compound fluorescence 488/530 nm; hits give high values | 0.25% of 190,000 active | fluorescence (KMESF) at 10 µM; in the data active = fluorescence above about 89;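 note: glutathione beads carrying GST-tagged Bcl family fusion proteins plus one bare bead set; values are compound well signal with DMSO vehicle wells as background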
ABCB1 inh: blocks JC-1 efflux by human ABCB1 transporter; P08183; CCRF-Adr cells, flow cytometry; inhibition, % at 6.6 µM; 0.067% of 190,000 active; AID 1326; in the data active = inhibition above about 40%;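 note: 0% = vehicle and 100% = reference inhibitor; higher value means more JC-1 retained so stronger ABCB1 efflux block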
PKD1 kinase inh: inhibitors of human PKD1 kinase. Q15139. PKD1 kinase fluorescence polarization assay. inhibition, % (no concentration beside the values). 0.056% of 200,000 active
Target sequence (Q15139 whole entry, looked up): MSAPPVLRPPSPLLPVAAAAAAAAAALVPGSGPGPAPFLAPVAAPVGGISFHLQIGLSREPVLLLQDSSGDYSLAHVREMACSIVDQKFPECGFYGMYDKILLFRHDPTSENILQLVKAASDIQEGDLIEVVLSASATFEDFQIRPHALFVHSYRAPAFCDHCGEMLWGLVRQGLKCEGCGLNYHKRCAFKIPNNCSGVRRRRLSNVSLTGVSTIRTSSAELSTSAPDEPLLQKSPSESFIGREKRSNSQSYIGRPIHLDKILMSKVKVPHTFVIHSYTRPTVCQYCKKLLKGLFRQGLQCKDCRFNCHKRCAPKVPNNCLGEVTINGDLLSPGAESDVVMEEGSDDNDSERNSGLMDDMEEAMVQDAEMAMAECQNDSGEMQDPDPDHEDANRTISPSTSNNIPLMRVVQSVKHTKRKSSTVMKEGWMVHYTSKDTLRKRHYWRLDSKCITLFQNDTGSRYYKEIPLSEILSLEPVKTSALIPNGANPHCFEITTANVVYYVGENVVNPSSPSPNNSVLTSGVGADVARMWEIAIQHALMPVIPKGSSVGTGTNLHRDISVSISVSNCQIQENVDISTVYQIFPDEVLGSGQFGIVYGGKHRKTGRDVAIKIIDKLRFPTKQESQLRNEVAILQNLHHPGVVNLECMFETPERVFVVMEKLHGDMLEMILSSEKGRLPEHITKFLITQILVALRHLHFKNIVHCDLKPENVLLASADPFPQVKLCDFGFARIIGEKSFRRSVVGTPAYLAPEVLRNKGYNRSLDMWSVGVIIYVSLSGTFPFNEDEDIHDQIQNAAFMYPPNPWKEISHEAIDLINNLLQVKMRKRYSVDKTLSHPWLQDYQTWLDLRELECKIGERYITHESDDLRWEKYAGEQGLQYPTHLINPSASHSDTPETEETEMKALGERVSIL
L major 1uM: L. major promastigote growth inhibition, 1 uM repeat | shares compounds with L major viab | resazurin fluorescence, 48 h | inhibition, % at 1 µM | 13% of 1,100 active;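 active = inhibition above about 50% in both repeat tests, limit read from the data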
* = called active by the depositor; · = no result given. Many of the other results were omitted from the sample, so hits are more common in it than they were. Cut-off read from the data, not from the text of the source, unless noted: active = inhibition above about 50%; inactive = the rest.

SMILES | L major viab | ABCG2 inh | Avidin bead fluor | GSH bead fluor | ABCB1 inh | PKD1 kinase inh | L major 1uM
COc1ccccc1-n1c(=O)[nH]c2c(C(N)=O)nc(C3CCCCC3)nc21 | 84.0* | 1.8 | 8 | 14 | 0.2 | 3.0 | -0.4
CCCCNCC(=O)Nc1sc(C)c(C)c1C(=O)OCC | 3.6 | 8.9 | 31 | 12 | 1.6 | -9.1 | ·
Cc1ccc(CNS(=O)(=O)/C=C/c2ccc3c(c2)OCO3)cc1 | -3.1 | 1.4 | 40 | 12 | 0.5 | 4.0 | ·
COc1ccc(C(=O)C(CN2CCOCC2)c2ccccc2)cc1F (stereo not given) | 100.5* | 3.3 | 19 | 11 | 0.7 | -2.9 | 85.7*
CCOC(=O)N1CCN=C1SCc1ccc(C(F)(F)F)cc1 | 3.7 | 0.6 | 6 | 9 | 0.0 | -1.2 | ·
Cc1nn(-c2ccccc2)c(N)c1Sc1cccc([N+](=O)[O-])c1 | 51.7* | 22.9 | 12 | 8 | 2.0 | -3.1 | 13.7
CCOC(=O)c1ccc(N2C(=O)c3n[nH]c(-c4ccco4)c3C2c2cccc([N+](=O)[O-])c2)cc1 (stereo not given) | 96.5* | 15.2 | 12 | 4 | 2.5 | -3.6 | -5.1
CCOC(=O)c1nc2cc3n(c(C)c-2c1C)C(C)C(C)=C3C (stereo not given) | 66.5* | 2.5 | 6 | 31 | 0.0 | 4.2 | -12.3
COCc1cc(=O)n2[nH]c(C(C)(C)C)cc2n1 | · | · | 6 | · | · | · | ·
O=C(COc1ccccc1[N+](=O)[O-])Nc1cc(Cl)ccc1C(=O)O | -2.5 | -1.3 | 6 | 18 | -0.5 | -5.0 | ·
O=C(CSc1nc(-c2ccccc2)nc2ccc(F)cc12)Nc1ccc(C(=O)O)cc1 | -4.1 | 8.8 | 13 | 13 | -0.8 | 1.4 | ·
COc1ccc(CC(=O)NCc2ccc3c(c2)OCO3)cc1 | -2.1 | 0.0 | 7 | 54 | 0.0 | 4.2 | ·
CSc1ncccc1C(=O)Nc1nc2ccc(Oc3ccccc3)cc2s1 | 0.0 | -0.9 | 13 | 14 | -0.3 | -6.8 | ·
O=C(Cc1ccc(Cl)c(Cl)c1)Nc1ccc2[nH]c(=O)[nH]c2c1 | -14.1 | -1.2 | 11 | 12 | -0.6 | 0.1 | ·
COC(=O)c1ccc(CSc2nnnn2Cc2ccccc2)cc1 | 96.9* | 0.7 | 9 | 9 | 0.2 | 6.8 | -15.5
CN(C)c1nc(-c2ccccn2)nnc1-c1ccccc1 | 100.3* | 2.0 | 9 | 10 | 0.2 | -5.7 | 73.8*
COc1cnc(SCC(=O)O)[nH]c1=O | -5.4 | -0.9 | 34 | 13 | -0.3 | -8.8 | ·
CCOC(=O)c1c2c(n(C)c1C)C(=O)C(=O)c1ccc(Br)cc1-2 | 100.0* | · | · | · | · | -5.2 | 97.9*
CCOC(=O)c1c(CSC(=N)N)n(-c2ccc(C)cc2)c2cc(Br)c(OC(C)=O)cc12 | 53.4* | 36.6 | 4 | 17 | 5.7 | -10.0 | -7.5
CCOC(=O)c1c(NC(=O)CSc2nnc(-c3c[nH]c4ccccc34)n2CCOC)sc2c1CCCC2 | 72.2* | 9.6 | 7 | 15 | 1.2 | -8.6 | -11.0
COc1cc(CNCc2cccs2)ccc1OCc1ccccc1 | 99.3* | 3.8 | 11 | 22 | 1.8 | 3.2 | 92.4*
N#Cc1ccc(-c2csc(NC3=NCCCCC3)n2)cc1 | 87.1* | 29.4 | 12 | 4 | 1.2 | 3.5 | -5.2
Cc1ccc(-c2csc(=S)n2CC(=O)OCC(=O)NC(C)C(C)C)cc1 (stereo not given) | 63.6* | 3.7 | 5 | 22 | 0.6 | 3.4 | -19.1
Cn1ncc2c(NNC(=O)C3CCCCC3)ncnc21 | -11.2 | -0.6 | 10 | 16 | -0.1 | -1.6 | ·
COc1ccc(CN2C(=O)c3c(c(C)n(C)c3C)C2C(=O)NC2CCC(C)CC2)cc1 (stereo not given) | 9.5 | 4.1 | 9 | 12 | 3.4 | -6.5 | ·
SMILES | L major viab | ABCG2 inh | Avidin bead fluor | GSH bead fluor | ABCB1 inh | PKD1 kinase inh | L major 1uM
Cc1nn(Cc2ccc(Cl)cc2)c(=O)n1N(C)c1ncc(C(F)(F)F)cc1Cl | 93.6* | 2.8 | 9 | 11 | 1.1 | -6.6 | -17.0
Cc1cc(/C=N/n2cnnc2)c(C)n1-c1cccc(Cl)c1 | 85.1* | 3.4 | 8 | 16 | 0.5 | 2.5 | 12.0
Cc1ccc(-c2csc3ncnc(Sc4nnc(CN5CCCCCC5=O)o4)c23)cc1 | 99.4* | 4.7 | 27 | 21 | 2.7 | 7.2 | 3.5
O=C1CC(Cc2ccccc2)C(=O)N1CCCn1ccnc1 (stereo not given) | 98.8* | 1.1 | 15 | 49 | 0.5 | -15.9 | -4.8
COc1ccc(C(=O)CSc2nnnn2Cc2ccccc2)cc1 | -7.7 | 1.2 | 12 | 10 | 1.2 | -14.7 | ·
NNC(=O)CCc1nc2ccccc2[nH]1 | -1.1 | 4.7 | 11 | 20 | 2.3 | -1.9 | ·
CNc1ccccc1C(C)(C)c1cc(-c2cccc(Br)c2)no1 | 99.3* | 5.8 | 9 | 11 | 0.8 | -4.0 | 87.9*
COc1ccc2cc3[n+](cc2c1OC)CCc1cc2c(cc1-3)OCO2 | 99.6* | 5.2 | 9 | 15 | 2.2 | -5.9 | 76.4*
COc1ccc(C2NCCn3cccc32)cc1 (stereo not given) | 95.7* | 2.7 | 7 | 17 | 0.1 | -1.4 | -20.2
CCOC(=O)NC1(C(F)(F)F)C(=O)NC(C)=C1C(=O)OC (stereo not given) | -1.9 | 1.9 | 9 | 8 | 0.6 | -3.3 | ·
Cc1ccc(N/N=C(\C#N)C(=N)N2CCCCCC2)cc1 | 61.0* | 3.1 | 8 | 23 | -0.4 | -2.0 | -1.1
CCOC(=O)C(=O)N(Nc1ccccc1C)c1ccccc1C | -0.7 | 2.9 | 11 | 15 | 0.7 | -6.2 | ·
O=C1NC(=O)/C(=C\c2ccsc2)N1 | 2.5 | -0.1 | 14 | 74 | -0.1 | -0.4 | ·
O=C(OCC(=O)N1CCN(C(=O)c2ccco2)CC1)c1cc(-c2ccc(Cl)c(Cl)c2Cl)nc2ccccc12 | 22.6 | 1.5 | 5 | 21 | 3.9 | -7.2 | ·
Cc1ccc2c(c1)C1CN(C)CCC1N2C(=S)NC(=O)c1ccc(Br)cc1 (stereo not given) | 99.3* | 9.7 | 14 | 9 | 1.1 | -5.3 | -6.8
CCN1C(=O)CC(NCc2ccc(S(N)(=O)=O)cc2)C1=O (stereo not given) | · | · | 5 | · | · | · | ·
CN(C)CCCCOc1cccc(Br)c1 | 7.0 | 1.8 | 16 | 10 | 0.5 | -3.2 | ·
OCCC1CN(Cc2cc3c(cc2Cl)OCO3)CCN1Cc1ccccc1 (stereo not given) | 8.9 | 0.0 | 2 | 10 | 1.5 | -1.1 | ·
CC(=O)/C(=N/Nc1cccc(C)c1)N1CCOCC1 | 63.8* | 0.9 | 8 | 11 | 0.4 | -0.2 | -7.6

Source: PubChem BioAssay
